These results are taken from ChEMBL document CHEMBL1134066, “A new structural class of selective and non-covalent inhibitors of the chymotrypsin-like activity of the 20S proteasome” (Bioorg Med Chem Lett, 2001).

By IC50 is commonly meant the midpoint of a concentration-inhibition curve. A low value points to greater potency in that assay.

Some results are limits rather than exact numbers.

The assay is filed under the species Homo sapiens. Put plainly: In vitro inhibitory concentration against Chymotrypsin-like activity of the purified human placenta 20S Proteasome. Format: functional. The method, boiled down: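 Purified human placenta 20S proteasome; chymotrypsin-like activity measured by cleavage of the fluorogenic substrate Suc-Leu-Val-Tyr-AMC (AMC release). Trypsin-like (Boc-Leu-Arg-Arg-AMC) and post-glutamyl-peptide hydrolytic-like (Z-Leu-Leu-Glu-AMC) substrates were used for the parallel selectivity assays.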
As for `COc1ccc(CN[C@@H](C(=O)N[C@H](C(=O)NCc2ccc(OC)cc2O)C(C)C)[C@H](O)[C@H](Cc2ccccc2)NC(=O)[C@@H](NC(=O)OCc2ccccc2)C(C)C)cc1`, the IC50 turned out to be 3300 nM.
With `COc1ccc(CN[C@@H](C(=O)N[C@H](C(=O)NCc2ccc(OC)cc2O)C(C)C)[C@H](O)[C@H](Cc2ccccc2)NC(=O)[C@@H](NC(=O)Cc2cccc3ccccc23)C(C)(C)C)cc1`, the IC50 worked out at 100 nM.
Under `COc1ccc(CN[C@@H](C(=O)N[C@H](C(=O)NCc2ccc(OC)cc2O)C(C)C)[C@H](O)[C@H](Cc2ccccc2)NC(=O)[C@@H](NC(=O)OCc2cc(C)cc(C)c2)C(C)(C)C)cc1` stands 1100 nM; under `COc1ccc(CN[C@@H](C(=O)N[C@H](C(=O)NCc2ccc(OC)cc2O)C(C)C)[C@H](O)[C@H](Cc2ccccc2)NC(=O)[C@@H](NC(=O)OCc2ccccc2)C(C)(C)C)cc1`, 900 nM; under `COc1ccc(CN[C@@H](C(=O)N[C@H](C(=O)NCc2ccc(OC)cc2O)C(C)C)[C@H](O)[C@H](Cc2ccccc2)NC(=O)[C@@H](NC(=O)OC(C)(C)C)C(C)(C)C)cc1`, 27000 nM.
In turn, `COc1ccc(CN[C@@H](C(=O)N[C@H](C(=O)NCc2ccc(OC)cc2O)C(C)C)[C@H](O)[C@H](Cc2ccccc2)NC(=O)[C@@H](NC(=O)OCc2cccc3ccccc23)C(C)(C)C)cc1` came in with an IC50 of 2000 nM.
Regarding `COc1ccc(CN[C@@H](C(=O)N[C@H](C(=O)NCc2ccc(OC)cc2O)C(C)C)[C@H](O)[C@H](Cc2ccccc2)NC(=O)[C@@H](NC(=O)CCc2cccc(N)c2)C(C)(C)C)cc1`, it took 600 nM to reach half-maximal inhibition (IC50).
Next, `COc1ccc(CN[C@@H](C(=O)N[C@H](C(=O)NCc2ccc(OC)cc2O)C(C)C)[C@H](O)[C@H](Cc2ccccc2)NC(=O)[C@@H](NC(=O)OCc2cccc(C)c2)C(C)(C)C)cc1`: 500 nM; `COc1ccc(CN[C@@H](C(=O)N[C@H](C(=O)NCc2ccc(OC)cc2O)C(C)C)[C@H](O)[C@H](Cc2ccccc2)NC(=O)[C@@H](NC(=O)OCc2cccc(N)c2)C(C)(C)C)cc1`: 600 nM.
As for `COc1ccc(CN[C@@H](C(=O)N[C@H](C(=O)NCc2ccc(OC)cc2OC)C(C)C)[C@H](O)[C@H](Cc2ccccc2)NC(=O)[C@@H](NC(=O)OCc2ccccc2)C(C)C)cc1`, the IC50 was over 20000 nM.
Under `COc1ccc(CN[C@@H](C(=O)N[C@H](C(=O)NCc2ccc(OC)cc2O)C(C)C)[C@H](O)[C@H](Cc2ccccc2)NC(=O)[C@@H](N)C(C)(C)C)cc1` stands 70000 nM; under `COc1ccc(CN[C@@H](C(=O)N[C@H](C(=O)NCc2ccccc2O)C(C)C)[C@H](O)[C@H](Cc2ccccc2)NC(=O)[C@@H](NC(=O)OCc2ccccc2)C(C)(C)C)cc1`, 72000 nM.
